ChEMBL document CHEMBL1128673, “Conformationally constrained phosphotyrosyl mimetics designed as monomeric Src homology 2 domain inhibitors” (J Med Chem, 1995)

Assays:
[1] = target: Tyrosine-protein kinase Lck (Homo sapiens) (UniProt P06239); test: In vitro binding to p56 Lck SH2 domain
Summary of the method: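 Lck SH2 domain as a GST fusion (0.5–1.0 μM, Bradford) with 35 fmol (67 nCi) [125I]Bolton–Hunter hmT pY324 phosphopeptide and varying unlabelled pTyr analogue in 20 mM Tris-HCl, 250 mM NaCl, 0.1% BSA, 10 mM DTT, pH 7.4. Complexes were captured on glutathione-agarose overnight at 22 °C, pelleted at 12000g for 5 min, and unwashed pellets gamma-counted.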

[2] = In vitro binding to p85-C SH2 domain
Summary of the method: (§1)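 GST fusion of the p85 PI-3 kinase C-terminal SH2 domain (0.5–1.0 μM, Bradford) with 35 fmol (67 nCi) [125I]Bolton–Hunter-labelled IRS-1 pY628 phosphopeptide and varying unlabelled pTyr analogue in 20 mM Tris-HCl, 250 mM NaCl, 0.1% BSA, 10 mM DTT, pH 7.4. Glutathione-agarose capture ran overnight at 22 °C, then 12000g for 5 min; pellet 125I was gamma-counted.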

[3] = target: T1, Tyrosine-protein phosphatase non-receptor type 11 (Homo sapiens) (UniProt Q06124); test: In vitro binding to SH-PTP2-N (SHP-2) SH2 domain
T1 sequence (whole entry): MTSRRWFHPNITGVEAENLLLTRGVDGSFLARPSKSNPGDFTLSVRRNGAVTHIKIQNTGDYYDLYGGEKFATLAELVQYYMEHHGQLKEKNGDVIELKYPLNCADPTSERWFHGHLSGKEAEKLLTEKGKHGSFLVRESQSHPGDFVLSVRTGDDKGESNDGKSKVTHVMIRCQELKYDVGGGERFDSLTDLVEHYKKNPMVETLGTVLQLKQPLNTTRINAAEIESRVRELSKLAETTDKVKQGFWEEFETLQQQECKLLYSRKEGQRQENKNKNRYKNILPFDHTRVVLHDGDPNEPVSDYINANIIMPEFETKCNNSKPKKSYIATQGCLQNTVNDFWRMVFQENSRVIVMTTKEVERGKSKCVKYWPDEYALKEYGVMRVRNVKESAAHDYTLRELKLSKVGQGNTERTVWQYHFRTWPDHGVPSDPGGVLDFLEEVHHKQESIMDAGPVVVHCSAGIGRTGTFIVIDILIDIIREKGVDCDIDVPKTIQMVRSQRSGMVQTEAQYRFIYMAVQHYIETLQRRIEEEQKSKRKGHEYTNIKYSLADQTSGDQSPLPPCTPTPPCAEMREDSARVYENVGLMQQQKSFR
Summary of the method: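 SH-PTP2 N-terminal SH2 domain as a GST fusion (0.5–1.0 μM, Bradford) was mixed with 35 fmol (67 nCi) [125I]Bolton–Hunter IRS-1 pY1172 phosphopeptide and varying unlabelled pTyr analogue in 20 mM Tris-HCl, 250 mM NaCl, 0.1% BSA, 10 mM DTT, pH 7.4. Glutathione-agarose pull-down ran overnight at 22 °C, then 12000g for 5 min, with gamma counting of unwashed pellets.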

[4] = In vitro binding to Phospholipase C-gamma SH2 domain
Summary of the method: as §1, with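 “Competition binding used GST” for “GST”, “PLCγ” for “p85 PI-3 kinase”, “PDGF pY1021” for “IRS-1 pY628”, “plus” for “and”, “analogue. Buffer was” for “analogue in”, “°C with mixing,” for “°C,”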

[5] = target: Proto-oncogene tyrosine-protein kinase Src (Homo sapiens) (UniProt P12931); test: In vitro binding to Src SH2 domain
[6] = target: Growth factor receptor-bound protein 2 (Homo sapiens) (UniProt P62993); test: In vitro binding to Growth factor receptor bound protein 2
Summary of the method: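 GST–Grb2 SH2 fusion (0.5–1.0 μM, Bradford-estimated) with 35 fmol (67 nCi) [125I]Bolton–Hunter-labelled Shc pY317 phosphopeptide and varying unlabelled pTyr analogue in 20 mM Tris-HCl, 250 mM NaCl, 0.1% BSA, 10 mM DTT, pH 7.4. Glutathione-agarose was added, then overnight at 22 °C with mixing. After centrifugation at 12000g for 5 min, unwashed pellet radioactivity was gamma-counted.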

Tyrosine-protein kinase Lck (Homo sapiens), sequence (P06239 2-509 limits assumed): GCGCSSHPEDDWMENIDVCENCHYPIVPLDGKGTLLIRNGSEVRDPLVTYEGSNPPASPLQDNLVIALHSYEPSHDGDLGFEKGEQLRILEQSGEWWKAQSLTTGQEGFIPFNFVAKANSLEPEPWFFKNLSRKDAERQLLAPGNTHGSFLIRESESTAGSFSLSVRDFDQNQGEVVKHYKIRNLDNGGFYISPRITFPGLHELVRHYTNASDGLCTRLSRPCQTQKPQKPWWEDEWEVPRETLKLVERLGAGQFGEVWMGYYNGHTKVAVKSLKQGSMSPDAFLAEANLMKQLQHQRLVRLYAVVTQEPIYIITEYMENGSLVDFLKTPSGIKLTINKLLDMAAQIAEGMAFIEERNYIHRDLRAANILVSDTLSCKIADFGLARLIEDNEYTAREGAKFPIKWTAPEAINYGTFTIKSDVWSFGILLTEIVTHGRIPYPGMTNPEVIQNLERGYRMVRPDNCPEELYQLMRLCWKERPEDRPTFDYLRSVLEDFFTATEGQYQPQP
Proto-oncogene tyrosine-protein kinase Src (Homo sapiens), sequence (P12931 2-536 limits assumed): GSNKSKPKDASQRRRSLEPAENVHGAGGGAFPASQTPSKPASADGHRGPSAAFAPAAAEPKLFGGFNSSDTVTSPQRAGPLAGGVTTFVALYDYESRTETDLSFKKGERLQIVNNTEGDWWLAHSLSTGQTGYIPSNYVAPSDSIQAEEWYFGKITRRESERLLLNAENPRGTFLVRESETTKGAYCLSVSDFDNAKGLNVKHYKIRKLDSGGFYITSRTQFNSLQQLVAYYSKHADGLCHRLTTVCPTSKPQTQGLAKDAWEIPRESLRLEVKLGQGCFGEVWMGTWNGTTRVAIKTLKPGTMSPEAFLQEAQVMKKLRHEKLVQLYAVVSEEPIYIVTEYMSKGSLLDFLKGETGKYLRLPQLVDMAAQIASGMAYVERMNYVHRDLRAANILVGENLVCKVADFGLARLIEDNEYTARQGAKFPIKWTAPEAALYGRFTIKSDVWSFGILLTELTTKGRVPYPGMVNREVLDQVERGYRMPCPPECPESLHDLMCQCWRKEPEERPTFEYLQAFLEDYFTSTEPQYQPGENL

Row | ID50 [1] | ID50 [2] | ID50 [3] | ID50 [4] | ID50 [5] | ID50 [6] | SMILES
1 | > 6000 µM | > 5000 µM | > 3000 µM | > 6000 µM | > 6000 µM |  | CC(=O)N1CC2Cc3cc(O)ccc3C(C)(C2)C1 (racemic)
2 | > 3000 µM | 1300 µM | > 3000 µM | > 3000 µM | 900 µM |  | CC(=O)N1CC2Cc3cc(OP(=O)(O)O)ccc3C(C)(C2)C1 (racemic)
3 | 1500 µM | 1500 µM | > 3000 µM | > 3000 µM | > 3000 µM | > 3000 µM | CC(=O)N[C@H](C(N)=O)[C@H]1CCc2cc(OP(=O)(O)O)ccc21 (racemic)

Continued, molecule first:

Row | SMILES | ID50 [1] | ID50 [2] | ID50 [3] | ID50 [4] | ID50 [5] | ID50 [6]
4 | CC(=O)N[C@@H](Cc1ccc(OP(=O)(O)O)cc1)C(N)=O | > 3000 µM | 1500 µM | > 3000 µM | 400 µM | 1000 µM | 
5 | N[C@@H](Cc1ccc(OP(=O)(O)O)cc1)C(=O)O | 5000 µM | 3500 µM | > 33000 µM | 2300 µM | 3500 µM | 6200 µM
6 | CC(=O)N[C@H](C(N)=O)[C@@H]1CCc2cc(OP(=O)(O)O)ccc21 (racemic) | > 3000 µM | 1500 µM | > 3000 µM | > 3000 µM | > 3000 µM | > 3000 µM
